Two compounds from ChEMBL document CHEMBL1152867, “Targeting QseC signaling and virulence for antibiotic development” (Science, 2008) can be followed below.

This test has as its system Escherichia coli. The test is described as follows: Inhibition of [3H]norepinephrine binding to Escherichia coli Qsec by liposome-based scintillation counting assay. The method in brief: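 Liposomes reconstituted with QseC were loaded with tritiated norepinephrine (5 μM) by freeze-thaw in liquid N2 and held 10 min at room temperature, so unbound signal could diffuse out. They were pelleted at 12,000g for 5 min and counted for tritium. Counts were normalized to liposomes loaded with 5 μM tyrosine. Compound was tested at 5 pM and 5 fM.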

Activity calls are given as the source filed them. The calls are words filed in the database; no cut-off is given here.

As for `Cc1ccc(N(CC2=NCCN2)c2cccc(O)c2)cc1`, the result was Active.

`CC(C)NCC(O)COc1cccc2ccccc12` (configuration not stated): the result was inactive.
